Assay results: ChEMBL document CHEMBL3232843, “Novel pyrrolidine diketopiperazines selectively inhibit melanoma cells via induction of late-onset apoptosis” (J Med Chem, 2014)
Calls of active or inactive are those of the source. No cut-off for these calls is given here.

Key:
M14 [1] = assay: Cytotoxicity against human M14 cells at 100 uM after 72 hrs by CellTiter-Glo luminescence assay; format: functional; details: M14, 72 h
Method in brief: (§1)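 1250 cells per well in serum-free medium (F12 for CHO-K1 and A549, DMEM for M14). Compounds given as 10-point 1:3 serial dilutions from a 300 µM stock, plus a gefitinib control. Incubated 72 h at 37 °C, 5% CO2. CellTiter-Glo added for 15 min at room temperature, then luminescence read. Viability normalized to media-only wells (0%) and 1% DMSO wells (100%). Run in triplicate.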

[2] = Cytotoxicity against CHOK1 cells at 100 uM after 72 hrs by CellTiter-Glo luminescence assay; format: cell-based, Cricetulus griseus; details: chinese hamster, CHO-K1 cells; read-out: INH; method in brief: as §1
A549 = assay: Cytotoxicity against human A549 cells at 100 uM after 72 hrs by CellTiter-Glo luminescence assay; format: functional; details: A549, 72 h; method in brief: as §1
M14 [3] = assay: Induction of apoptosis human M14 cells assessed as caspase activity at 100 uM after 4 to 72 hrs using DEVD peptide as substrate by ApoTox-Glo triplex assay; format: functional, cell-based
Method in brief: (§2)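 M14 #5 cells, 1250 per well in serum-free DMEM, pre-incubated 4 h at 37 °C, 5% CO2. Compounds added as 1:3 serial dilutions; incubated 4, 24, 48 and 72 h. Per time point, a reagent containing 400 µM GF-AFC (live-cell protease) and 400 µM bis-AAF-R110 (dead-cell protease) was added for 30 min at 37 °C, then fluorescence was read. Caspase-Glo 3/7 was added next, 30 min at room temperature, then luminescence.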

M14 [4] = assay: Cytotoxicity against human M14 cells assessed as cell viability after 4 hrs using GF-AFC as substrate by ApoTox-Glo triplex assay; format: functional, cell-based; method in brief: as §2

Row | SMILES | inhibition at 100 µM (M14 [1]) [%] | cytotoxicity at 72 h, 100 µM [2] [%] | inhibition at 100 µM (A549) [%] | Activity (M14 [3]) | Activity (M14 [4])
1 | CCC[C@@H]1CNC(=O)C(=O)N1C[C@@H]1CCCN1C[C@H](Cc1ccc(O)cc1)N1C[C@H](Cc2ccc(O)cc2)N(CC(CC)c2ccccc2)C(=O)C1=O (stereo not given in full) | 10 | 27 | 0 | – | –
2 | CCC[C@@H]1CNC(=O)C(=O)N1C[C@@H]1CCCN1C[C@@H](Cc1ccc(O)cc1)N1C[C@H](Cc2ccc(O)cc2)N(CC2CCCC2)C(=O)C1=O | 23 | 19 | 16 | – | –
3 | CCC[C@@H]1CNC(=O)C(=O)N1C[C@@H]1CCCN1C[C@@H](Cc1ccc(O)cc1)N1C[C@@H](Cc2ccc(O)cc2)N(CC(CC)c2ccccc2)C(=O)C1=O (stereo not given in full) | 14 | 59 | 8 | – | –
4 | CCC[C@@H]1CNC(=O)C(=O)N1C[C@@H]1CCCN1C[C@@H](Cc1ccc(O)cc1)N1C[C@@H](Cc2ccc(O)cc2)N(CC2CCCC2)C(=O)C1=O | 25 | 11 | 14 | – | –
5 | CCC[C@@H]1CNC(=O)C(=O)N1C[C@@H]1CCCN1C[C@@H](Cc1ccc(O)cc1)N1C[C@H](Cc2ccc(O)cc2)N(CC(CC)c2ccccc2)C(=O)C1=O (stereo not given in full) | 7 | 48 | 4 | – | –
6 | CCC[C@@H]1CNC(=O)C(=O)N1C[C@@H]1CCCN1C[C@H](Cc1ccc(O)cc1)N1C[C@H](Cc2ccc(O)cc2)N(CC2CCCC2)C(=O)C1=O | 15 | 7 | 0 | – | –
7 | C[C@H](CCC(=O)O)C[C@H](C)C[C@H](C)C(=O)/C=C(\O)[C@H](C)C[C@H](C)C/C=C/[C@@H](C)[C@@H](O)[C@@H](C)[C@@H](O)C[C@@H]1CC[C@@](C)([C@H]2CC[C@@](C)([C@@H](C)O)O2)O1 | – | – | – | inactive | Dose-dependent effect
